Source: ChEMBL document CHEMBL5303300, “EUbOPEN Chemogenomics Library - Multiplex” (2023)
Several values for one entry are separate records, joined by “and”; a condition that tells them apart may be missing. Identical values can stand only once.

System: Fibroblast
Assay: Multiplex assay against human fibroblast
Type: toxicity, cell-based
Settings: number of replicates 2
Summary of the method: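 Cells stained live at seeding with Hoechst33342, BioTracker Green Microtubule Cytoskeleton Dye, MitoTracker Red and Annexin V Alexa Fluor 680 were imaged on a CQ1 microscope at 37°C and 5% CO2 after compound addition. Their classification by CellPathfinder machine-learning gating ran from Hoechst high-intensity objects versus normal cells, to healthy, pyknosed or fragmented nuclei among normal cells, to mitotic or apoptotic among pyknosed cells. Tubulin, mitochondrial-mass and membrane-permeability phenotypes are per cents of healthy-nucleus cells.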

[1] = 12 h, 1 µM, compound concentration 1 uM
[2] = 12 h, 10 µM, compound concentration 10 uM
[3] = 24 h, 1 µM, compound concentration 1 uM
[4] = 24 h, 10 µM, compound concentration 10 uM
[5] = 48 h, 1 µM, compound concentration 1 uM
[6] = 48 h, 10 µM, compound concentration 10 uM

## CC1=C(C)C(=O)C(C(CCCCCC(=O)O)c2ccccc2)=C(C)C1=O (centres undefined) [SERATRODAST]
[1]
  Population Apoptotic (%): 50% and 60%
  Population Fragmented Nuclei (%): 6% and 11%
  Population Healthy Nuclei (%): 57% and 79%
  Population Hoechst High Intensity Objects (%): 0%
  Population Membrane Permeable-Phenotype (%): 5% and 2%
  Population Mitochondria Different-Phenotype (%): 0% and 2%
  Population Mitotic Cells (%): 50% and 40%
  Population Normal (%): 99% and 100%
  Population Tubulin-Different-Phenotype (%): 5% and 3%
  Total Cell Count: 128 and 228
[2]
  Population Apoptotic (%): 35% and 25%
  Population Fragmented Nuclei (%): 12% and 18%
  Population Healthy Nuclei (%): 79% and 75%
  Population Hoechst High Intensity Objects (%): 0%
  Population Membrane Permeable-Phenotype (%): 6% and 5%
  Population Mitochondria Different-Phenotype (%): 1%
  Population Mitotic Cells (%): 64% and 75%
  Population Normal (%): 100%
  Population Pyknosed Nuclei (%): 8% and 6%
  Population Tubulin-Different-Phenotype (%): 15% and 8%
  Total Cell Count: 167 and 192
[3]
  Population Apoptotic (%): 67% and 52%
  Population Fragmented Nuclei (%): 3% and 13%
  Population Healthy Nuclei (%): 64% and 76%
  Population Hoechst High Intensity Objects (%): 0%
  Population Membrane Permeable-Phenotype (%): 7% and 2%
  Population Mitochondria Different-Phenotype (%): 1% and 0%
  Population Mitotic Cells (%): 32% and 47%
  Population Normal (%): 99% and 100%
  Population Tubulin-Different-Phenotype (%): 9% and 1%
  Total Cell Count: 128 and 230
[4]
  Population Fragmented Nuclei (%): 11% and 14%
  Population Healthy Nuclei (%): 81%
  Population Hoechst High Intensity Objects (%): 0%
  Population Membrane Permeable-Phenotype (%): 3%
  Population Mitochondria Different-Phenotype (%): 0% and 1%
  Population Mitotic Cells (%): 36% and 85%
  Population Normal (%): 100%
  Population Pyknosed Nuclei (%): 6% and 3%
  Population Tubulin-Different-Phenotype (%): 8% and 9%
  Total Cell Count: 171 and 193
[5]
  Population Apoptotic (%): 79% and 52%
  Population Fragmented Nuclei (%): 9% and 16%
  Population Healthy Nuclei (%): 65% and 75%
  Population Hoechst High Intensity Objects (%): 0%
  Population Membrane Permeable-Phenotype (%): 3% and 1%
  Population Mitochondria Different-Phenotype (%): 0%
  Population Mitotic Cells (%): 20% and 47%
  Population Normal (%): 99% and 100%
  Population Tubulin-Different-Phenotype (%): 3% and 2%
  Total Cell Count: 133 and 248
[6]
  Population Apoptotic (%): 40% and 36%
  Population Fragmented Nuclei (%): 15% and 21%
  Population Healthy Nuclei (%): 81% and 73%
  Population Hoechst High Intensity Objects (%): 0%
  Population Membrane Permeable-Phenotype (%): 2% and 1%
  Population Mitochondria Different-Phenotype (%): 0%
  Population Mitotic Cells (%): 60% and 63%
  Population Normal (%): 100%
  Population Pyknosed Nuclei (%): 2% and 5%
  Population Tubulin-Different-Phenotype (%): 6% and 5%
  Total Cell Count: 171 and 213

## CCOC(=O)Nc1cc(-c2ccc(C)c(NS(C)(=O)=O)c2)nn2c(C)nnc12
[2]
  Population Apoptotic (%): 56% and 50% and 58% and 35%
  Population Fragmented Nuclei (%): 24% [middle of 4 runs]
  Population Healthy Nuclei (%): 74% and 67% and 65% and 60%
  Population Hoechst High Intensity Objects (%): 0%
  Population Mitochondria Different-Phenotype (%): 4% and 3% and 1%
  Population Mitotic Cells (%): 43% and 50% and 41% and 64%
  Population Normal (%): 99% and 100%
  Population Pyknosed Nuclei (%): 13% and 8%
  Population Tubulin-Different-Phenotype (%): 52% and 63% and 54% and 62%
  Total Cell Count: 238 and 256 and 323 and 254
[4]
  Population Apoptotic (%): 52% and 69% and 65% and 42%
  Population Fragmented Nuclei (%): 33% and 20% and 21% and 34%
  Population Healthy Nuclei (%): 58% and 68% and 66% and 56%
  Population Hoechst High Intensity Objects (%): 0%
  Population Membrane Permeable-Phenotype (%): 11% and 5% and 12%
  Population Mitochondria Different-Phenotype (%): 7% and 4% and 2%
  Population Mitotic Cells (%): 47% and 30% and 34% and 57%
  Population Normal (%): 100%
  Population Pyknosed Nuclei (%): 7% and 11% and 8%
  Population Tubulin-Different-Phenotype (%): 57% and 33% and 29% and 43%
  Total Cell Count: 314 and 289 and 319 and 299
[6]
  Population Apoptotic (%): 80% and 97% and 72%
  Population Fragmented Nuclei (%): 16% and 27% and 31%
  Population Healthy Nuclei (%): 71% and 60% and 67% and 52%
  Population Hoechst High Intensity Objects (%): 0%
  Population Membrane Permeable-Phenotype (%): 10% [middle of 4 runs]
  Population Mitochondria Different-Phenotype (%): 1% and 9% and 3% and 8%
  Population Normal (%): 100%
  Population Pyknosed Nuclei (%): 12% and 16%
  Population Tubulin-Different-Phenotype (%): 24% and 48% and 26% and 34%
  Total Cell Count: 248 and 265 and 292 and 250

## CS(=O)(=O)c1ccc(C(=O)Nc2cccc(COc3cc(F)c(Br)cc3CN3CC[C@H](O)C3)c2)c(Cl)c1.O=CO
[1]
  Population Apoptotic (%): 46% and 35%
  Population Healthy Nuclei (%): 48% and 72%
  Population Mitotic Cells (%): 53% and 64%
  Population Pyknosed Nuclei (%): 41% and 16%
  Total Cell Count: 114 and 171
[2]
  Population Apoptotic (%): 51% and 40%
  Population Healthy Nuclei (%): 48% and 51%
  Population Mitotic Cells (%): 48% and 59%
  Population Pyknosed Nuclei (%): 33% and 23%
  Total Cell Count: 211 and 262
[3]
  Population Apoptotic (%): 55% and 57%
  Population Healthy Nuclei (%): 50%
  Population Mitotic Cells (%): 42%
  Population Pyknosed Nuclei (%): 39% and 18%
  Total Cell Count: 120 and 190
[4]
  Population Apoptotic (%): 77% and 74%
  Population Healthy Nuclei (%): 53% and 58%
  Population Mitotic Cells (%): 22%
  Population Pyknosed Nuclei (%): 26% and 19%
  Total Cell Count: 217 and 251
[5]
  Population Apoptotic (%): 75% and 82%
  Population Healthy Nuclei (%): 62%
  Population Mitotic Cells (%): 24%
  Population Pyknosed Nuclei (%): 23% and 11%
  Total Cell Count: 123 and 198
[6]
  Population Apoptotic (%): 92% and 82%
  Population Healthy Nuclei (%): 62% and 60%
  Population Mitotic Cells (%): 7%
  Population Pyknosed Nuclei (%): 15% and 14%
  Total Cell Count: 245 and 274

## CN1CCc2cc(Nc3ncc(C(F)(F)F)c(NCc4cc[nH]n4)n3)ccc2C1
[1]
  Population Apoptotic (%): 63% and 62%
  Population Fragmented Nuclei (%): 7% and 19%
  Population Healthy Nuclei (%): 63% and 58%
  Population Hoechst High Intensity Objects (%): 0%
  Population Membrane Permeable-Phenotype (%): 3% and 6%
  Population Mitochondria Different-Phenotype (%): 0% and 1%
  Population Mitotic Cells (%): 36% and 37%
  Population Normal (%): 100%
  Population Pyknosed Nuclei (%): 28% and 22%
  Population Tubulin-Different-Phenotype (%): 1% and 4%
  Total Cell Count: 133 and 168
[2]
  Population Apoptotic (%): 70% and 60%
  Population Fragmented Nuclei (%): 19% and 24%
  Population Healthy Nuclei (%): 60% and 63%
  Population Hoechst High Intensity Objects (%): 0%
  Population Membrane Permeable-Phenotype (%): 9% and 11%
  Population Mitochondria Different-Phenotype (%): 1%
  Population Mitotic Cells (%): 29% and 40%
  Population Normal (%): 100%
  Population Pyknosed Nuclei (%): 20% and 11%
  Population Tubulin-Different-Phenotype (%): 16% and 18%
  Total Cell Count: 180 and 262
[3]
  Population Apoptotic (%): 84% and 80%
  Population Fragmented Nuclei (%): 15%
  Population Healthy Nuclei (%): 40% and 50%
  Population Hoechst High Intensity Objects (%): 0%
  Population Membrane Permeable-Phenotype (%): 3% and 12%
  Population Mitochondria Different-Phenotype (%): 0%
  Population Mitotic Cells (%): 15% and 20%
  Population Normal (%): 100% and 99%
  Population Pyknosed Nuclei (%): 43% and 34%
  Population Tubulin-Different-Phenotype (%): 3%
  Total Cell Count: 133 and 161
[4]
  Population Apoptotic (%): 61% and 84%
  Population Fragmented Nuclei (%): 26% and 20%
  Population Healthy Nuclei (%): 56% and 61%
  Population Hoechst High Intensity Objects (%): 0%
  Population Membrane Permeable-Phenotype (%): 9% and 12%
  Population Mitochondria Different-Phenotype (%): 3% and 1%
  Population Mitotic Cells (%): 38% and 15%
  Population Normal (%): 100% and 99%
  Population Pyknosed Nuclei (%): 16% and 17%
  Population Tubulin-Different-Phenotype (%): 17% and 19%
  Total Cell Count: 185 and 253
[5]
  Population Apoptotic (%): 88% and 72%
  Population Fragmented Nuclei (%): 24% and 15%
  Population Healthy Nuclei (%): 40% and 67%
  Population Hoechst High Intensity Objects (%): 0%
  Population Membrane Permeable-Phenotype (%): 8% and 14%
  Population Mitochondria Different-Phenotype (%): 0%
  Population Mitotic Cells (%): 11% and 27%
  Population Normal (%): 100% and 99%
  Population Pyknosed Nuclei (%): 35% and 16%
  Population Tubulin-Different-Phenotype (%): 10% and 12%
  Total Cell Count: 122 and 133
[6]
  Population Apoptotic (%): 65% and 59%
  Population Fragmented Nuclei (%): 26% and 22%
  Population Healthy Nuclei (%): 51% and 57%
  Population Hoechst High Intensity Objects (%): 0%
  Population Membrane Permeable-Phenotype (%): 5% and 9%
  Population Mitochondria Different-Phenotype (%): 1% and 0%
  Population Mitotic Cells (%): 34% and 40%
  Population Normal (%): 100%
  Population Pyknosed Nuclei (%): 22% and 19%
  Population Tubulin-Different-Phenotype (%): 14% and 19%
  Total Cell Count: 184 and 251
